Active and inactive are the calls of the source. The calls are words filed in the database; no cut-off is given here.

The source of these data is ChEMBL document CHEMBL1152805, “Dual inhibitors of phosphodiesterase-4 and serotonin reuptake” (J Med Chem, 2009).

The subject of data set [1] is Mus musculus. In words: Antidepressant activity in BALB/c mouse assessed as decrease in immobility duration at 37.4 umol/kg, ip administered 30 mins prior to test by forced swimming test. Format: functional, organism-based. The gist of the method:
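Acute dosing in male Balb/c mice (22.4 ± 0.1 g). Drug in 0.9% saline with 5% DMSO, given i.p. 30 min before the forced-swim test. Swim pretest once daily on 2 successive days, then test 24 h later. Each session was 6 min in a cylinder filled to 28 cm with water at 23 ± 1°C, scoring immobility duration. n = 10–11; ANOVA with Dunnett's test.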

The test system of data set [2] is Mus musculus. In words: Antidepressant activity in BALB/c mouse assessed as decrease in immobility duration at 37.4 umol/kg, ip administered 23 hrs, 5 hrs and 1 hr prior to test measured after 4 weeks by forced swimming test. Format: functional, organism-based. In a few lines:
(§1)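 Male Balb/c mice (22.4 ± 0.1 g), second session run 4 weeks after the first. Drug in 0.9% saline with 5% DMSO (vehicle alone as control), given i.p. 23, 5 and 1 hr before the forced-swim test, with no pretest training. Each mouse was placed 6 min in a water-filled cylinder (23 ± 1°C) and immobility duration recorded. n = 10–11; one-way ANOVA with Dunnett's test.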

The target of data set [3] is T1, Sodium-dependent dopamine transporter (Homo sapiens, UniProt Q01959). In words: Displacement of [125I]RTI-55 from human recombinant DAT expressed in HEK293 cells by scintillation counting. Format: cell-based. In general terms: Displacement assays read how much labelled ligand stays bound in the presence of the test substance.
T1 sequence (Q01959 whole entry): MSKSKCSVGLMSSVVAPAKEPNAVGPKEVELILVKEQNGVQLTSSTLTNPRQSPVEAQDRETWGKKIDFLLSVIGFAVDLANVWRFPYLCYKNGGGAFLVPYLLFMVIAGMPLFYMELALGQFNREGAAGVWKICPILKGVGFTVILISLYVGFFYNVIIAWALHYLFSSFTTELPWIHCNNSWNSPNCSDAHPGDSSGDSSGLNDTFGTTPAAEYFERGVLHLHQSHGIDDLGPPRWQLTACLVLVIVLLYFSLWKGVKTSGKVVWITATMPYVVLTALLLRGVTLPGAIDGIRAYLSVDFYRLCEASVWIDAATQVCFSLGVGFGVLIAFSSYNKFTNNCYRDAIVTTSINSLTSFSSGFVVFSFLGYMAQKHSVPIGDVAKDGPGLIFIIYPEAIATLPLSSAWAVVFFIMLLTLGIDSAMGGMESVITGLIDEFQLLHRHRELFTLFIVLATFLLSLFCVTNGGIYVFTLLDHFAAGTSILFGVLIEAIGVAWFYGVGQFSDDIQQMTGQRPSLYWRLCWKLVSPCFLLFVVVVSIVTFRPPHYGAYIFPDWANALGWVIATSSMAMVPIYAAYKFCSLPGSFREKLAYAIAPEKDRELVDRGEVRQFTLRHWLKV
For data set [4], the target named is T2, Sodium-dependent serotonin transporter (Homo sapiens, UniProt P31645). In words: biochemical. Format: cell-based, HEK293.
T2 sequence (P31645 whole entry): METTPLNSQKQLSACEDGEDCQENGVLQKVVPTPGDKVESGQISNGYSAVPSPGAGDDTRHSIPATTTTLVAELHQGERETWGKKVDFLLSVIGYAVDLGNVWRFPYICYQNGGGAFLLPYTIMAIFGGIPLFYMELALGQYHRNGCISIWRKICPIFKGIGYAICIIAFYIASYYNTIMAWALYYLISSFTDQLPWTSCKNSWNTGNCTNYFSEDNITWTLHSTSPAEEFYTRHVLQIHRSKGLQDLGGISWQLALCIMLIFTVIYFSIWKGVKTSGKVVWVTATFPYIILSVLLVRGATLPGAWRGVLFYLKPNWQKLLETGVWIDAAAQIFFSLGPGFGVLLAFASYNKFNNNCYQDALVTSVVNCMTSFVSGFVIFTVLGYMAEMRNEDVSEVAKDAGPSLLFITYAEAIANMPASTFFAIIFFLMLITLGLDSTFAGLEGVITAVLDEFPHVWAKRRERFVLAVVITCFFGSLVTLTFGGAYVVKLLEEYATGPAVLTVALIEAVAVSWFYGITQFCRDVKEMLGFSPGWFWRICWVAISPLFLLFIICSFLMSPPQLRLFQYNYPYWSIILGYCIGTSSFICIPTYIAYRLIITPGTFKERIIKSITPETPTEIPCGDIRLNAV
Data set [5] concerns the target T1, Sodium-dependent dopamine transporter. In words: Displacement of [3H]dopamine from human recombinant DAT expressed in HEK293 cells by scintillation counting. Format: cell-based. The gist of the method: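 Suspended HEK-hDAT cells preincubated 10 min at 25 °C with test compound in Krebs-HEPES buffer. [3H]dopamine then added (20 nM final) for 10 min. Uptake stopped by filtration onto polyethylenimine-soaked GF/C filters, and radioactivity counted. Specific uptake defined with 5 µM mazindol. Triplicates, 3–4 experiments; Ki by Cheng-Prusoff.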

The target in data set [6] is T2, Sodium-dependent serotonin transporter. Format: cell-based, HEK293.
Data set [7] concerns Mus musculus. In words: Antidepressant activity in BALB/c mouse assessed as decrease in immobility duration at 20 mg/kg, ip administered 30 mins prior to test by forced swimming test. Format: functional, organism-based. Set-up: dose 20 mg/kg. In a few lines: (§2)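 Acute dosing in male Balb/c mice (22.4 ± 0.1 g), i.p. 30 min before the forced-swim test. Vehicle was saline with 5% DMSO. Pretest swims were given on two successive days, then the test 24 h later. Each swim lasted 6 min in a cylinder of water 28 cm deep at 23 ± 1°C, scoring immobility (upright floating). n = 10–11. One-way ANOVA with Dunnett's test.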

The subject of data set [8] is Mus musculus. In words: Antidepressant activity in BALB/c mouse assessed as decrease in immobility duration at 32.3 umol/kg, ip administered 23 hrs, 5 hrs and 1 hr prior to test measured after 4 weeks by forced swimming test. Format: functional, organism-based. In a few lines:
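Male Balb/c mice received subchronic i.p. dosing at 23, 5 and 1 hr before the forced-swim test, with no pretest training. This session ran 4 weeks after the acute session. Vehicle was saline with 5% DMSO. The swim lasted 6 min in a cylinder of water 28 cm deep at 23 ± 1°C, scoring immobility duration. n = 10–11. One-way ANOVA with Dunnett's test.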

Data set [9] concerns Mus musculus. In words: Antidepressant activity in ICR mouse assessed as decrease in immobility duration at 40 mg/kg, ip by forced swimming test. Set-up: dose 40 mg/kg. Format: functional, organism-based.
Data set [10] concerns Mus musculus. In words: Antidepressant activity in ICR mouse assessed as decrease in immobility duration at 65 umol/kg, ip administered 30 mins prior to test by forced swimming test. Format: functional, organism-based.
For data set [11], the target named is 3',5'-cyclic-AMP phosphodiesterase 4B (Homo sapiens, UniProt Q07343). In words: Inhibition of human recombinant PDE4B3 assessed as inhibition of cAMP hydrolysis.
Sequence of 3',5'-cyclic-AMP phosphodiesterase 4B (Q07343 whole entry): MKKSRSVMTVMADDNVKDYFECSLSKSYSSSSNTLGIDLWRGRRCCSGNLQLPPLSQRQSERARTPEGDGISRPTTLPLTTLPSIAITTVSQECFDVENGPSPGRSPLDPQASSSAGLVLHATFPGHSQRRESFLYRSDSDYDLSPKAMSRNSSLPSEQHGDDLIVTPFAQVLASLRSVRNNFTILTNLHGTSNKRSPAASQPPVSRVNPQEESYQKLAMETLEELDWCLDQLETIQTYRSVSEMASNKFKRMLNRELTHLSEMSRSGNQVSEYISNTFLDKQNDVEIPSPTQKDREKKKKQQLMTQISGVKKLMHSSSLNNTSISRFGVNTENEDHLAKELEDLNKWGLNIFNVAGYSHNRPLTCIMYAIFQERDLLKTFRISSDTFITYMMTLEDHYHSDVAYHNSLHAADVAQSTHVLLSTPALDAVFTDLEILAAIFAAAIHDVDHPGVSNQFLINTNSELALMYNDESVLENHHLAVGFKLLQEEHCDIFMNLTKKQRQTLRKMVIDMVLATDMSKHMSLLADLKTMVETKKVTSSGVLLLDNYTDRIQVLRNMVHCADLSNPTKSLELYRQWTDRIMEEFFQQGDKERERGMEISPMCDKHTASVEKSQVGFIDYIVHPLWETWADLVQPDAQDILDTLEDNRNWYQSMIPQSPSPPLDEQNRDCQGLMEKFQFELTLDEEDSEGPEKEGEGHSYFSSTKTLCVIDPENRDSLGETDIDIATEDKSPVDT
For data set [12], the system named is Liver microsomes. In words: Metabolic stability in human liver microsomes assessed as half life after 60 mins by HPLC in presence of NADPH. Format: ADME, Microsome. Conditions: 1 h. The gist of the method: (§3)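 Liver microsomes (0.5 mg protein) in potassium phosphate buffer, pH 7.4, with an NADPH-generating system (NADP+, glucose-6-phosphate, G6P dehydrogenase), DETAPAC and MgCl2. Test compound added at 40 µM and incubated at 37 °C with shaking. Samples stopped with CH2Cl2/2-propanol at 0, 10, 25, 40 and 60 min. Substrate loss measured by HPLC and half-life calculated.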
On the technique in general: Liver microsomes are a subcellular fraction often used to study metabolism.

Data set [13] relates to Mus musculus. In words: Antidepressant activity in BALB/c mouse assessed as decrease in immobility duration at 1 mg/kg, ip administered 23 hrs, 5 hrs and 1 hr prior to test measured after 4 weeks by forced swimming test. Format: functional, organism-based. Set-up: dose 1 mg/kg. In a few lines:
as §1

Data set [14] has as its target 3',5'-cyclic-AMP phosphodiesterase 4A (Homo sapiens, UniProt P27815). In words: Inhibition of human recombinant PDE4A1 assessed as inhibition of cAMP hydrolysis.
Data set [15] relates to Mus musculus. In words: Antidepressant activity in ICR mouse assessed as decrease in immobility duration at 0.5 umol/kg, ip administered 30 mins prior to test by forced swimming test. Format: functional, organism-based. In a few lines: (§4)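 Male ICR mice (26.2 ± 0.3 g), 12 h light cycle. Drug in 0.9% saline with 5% DMSO, given i.p. 30 min before the forced-swim test. Lower doses were tested first, then higher doses 1 week later after re-randomization. Swim pretest on 2 successive days, test 24 h later: 6 min in a cylinder with 28 cm of water at 23 ± 1°C, recording immobility. n = 9–11; ANOVA with Dunnett's test.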

The subject of data set [16] is Mus musculus. In words: Antidepressant activity in ICR mouse assessed as decrease in immobility duration at 5 umol/kg, ip administered 30 mins prior to test after 1 week by forced swimming test. Format: functional, organism-based. In a few lines: as §4
Data set [17] relates to Mus musculus. In words: Antidepressant activity in ICR mouse assessed as decrease in immobility duration at 10 umol/kg, ip administered 30 mins prior to test after 1 week by forced swimming test. Format: functional, organism-based. The gist of the method: as §4
The nature of data set [18]: Metabolic stability in mouse liver microsomes assessed as half life at 40 uM after 60 mins by HPLC in presence of NADPH. Format: ADME, Microsome. The note with it: 1 h. In a few lines: as §3
In data set [19] the test system is Mus musculus. In words: Antidepressant activity in ICR mouse assessed as decrease in immobility duration at 1 umol/kg, ip administered 30 mins prior to test by forced swimming test. Format: functional, organism-based. In a few lines: as §4
For data set [20], the system named is Mus musculus. In words: Antidepressant activity in ICR mouse assessed as decrease in immobility duration at 0.5 mg/kg, ip once a day for 8 days by forced swimming test. Format: functional, organism-based. Set-up: dose 0.5 mg/kg.
Data set [21] has as its system Mus musculus. In words: Antidepressant activity in ICR mouse assessed as decrease in immobility duration at 0.5 mg/kg, ip by forced swimming test. Format: functional, organism-based. Set-up: dose 0.5 mg/kg.
The target of data set [22] is 3',5'-cyclic-AMP phosphodiesterase 4D (Homo sapiens, UniProt Q08499). In words: Inhibition of human recombinant PDE4D3.
Sequence of 3',5'-cyclic-AMP phosphodiesterase 4D (Q08499 whole entry): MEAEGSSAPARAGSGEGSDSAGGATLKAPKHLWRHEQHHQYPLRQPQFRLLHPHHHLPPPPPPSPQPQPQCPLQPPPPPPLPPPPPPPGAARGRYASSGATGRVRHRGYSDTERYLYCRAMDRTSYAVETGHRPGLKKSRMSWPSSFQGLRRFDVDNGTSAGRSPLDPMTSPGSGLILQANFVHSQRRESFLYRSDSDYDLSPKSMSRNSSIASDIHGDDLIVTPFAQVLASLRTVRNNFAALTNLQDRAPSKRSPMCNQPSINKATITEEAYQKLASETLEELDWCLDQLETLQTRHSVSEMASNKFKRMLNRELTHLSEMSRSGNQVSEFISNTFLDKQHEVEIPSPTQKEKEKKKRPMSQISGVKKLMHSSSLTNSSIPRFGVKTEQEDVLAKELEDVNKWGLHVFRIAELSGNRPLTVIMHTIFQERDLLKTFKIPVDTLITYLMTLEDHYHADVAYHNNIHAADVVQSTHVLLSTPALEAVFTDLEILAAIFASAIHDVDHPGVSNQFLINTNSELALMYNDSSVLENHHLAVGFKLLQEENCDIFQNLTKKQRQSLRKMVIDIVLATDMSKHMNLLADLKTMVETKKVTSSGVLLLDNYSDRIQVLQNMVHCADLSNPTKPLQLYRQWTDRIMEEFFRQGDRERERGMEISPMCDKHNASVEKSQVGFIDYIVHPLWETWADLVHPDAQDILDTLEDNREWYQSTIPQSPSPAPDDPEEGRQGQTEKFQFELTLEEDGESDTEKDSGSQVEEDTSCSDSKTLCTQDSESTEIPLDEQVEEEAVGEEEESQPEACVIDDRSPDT
In data set [23] the test system is Mus musculus. In words: Antidepressant activity in BALB/c mouse assessed as decrease in immobility duration at 35.5 umol/kg, ip administered 30 mins prior to test by forced swimming test. Format: functional, organism-based. In a few lines: as §2
Data set [24] concerns the target T3, Sodium-dependent noradrenaline transporter (Homo sapiens, UniProt P23975). In words: Displacement of [3H]norepinephrine from human recombinant NET expressed in HEK293 cells by scintillation counting. Format: cell-based.
Data set [25] has as its target T3, Sodium-dependent noradrenaline transporter. In words: Displacement of [125I]RTI-55 from human recombinant NET expressed in HEK293 cells by scintillation counting. Format: cell-based.

Sequence of 3',5'-cyclic-AMP phosphodiesterase 4A (P27815 whole entry): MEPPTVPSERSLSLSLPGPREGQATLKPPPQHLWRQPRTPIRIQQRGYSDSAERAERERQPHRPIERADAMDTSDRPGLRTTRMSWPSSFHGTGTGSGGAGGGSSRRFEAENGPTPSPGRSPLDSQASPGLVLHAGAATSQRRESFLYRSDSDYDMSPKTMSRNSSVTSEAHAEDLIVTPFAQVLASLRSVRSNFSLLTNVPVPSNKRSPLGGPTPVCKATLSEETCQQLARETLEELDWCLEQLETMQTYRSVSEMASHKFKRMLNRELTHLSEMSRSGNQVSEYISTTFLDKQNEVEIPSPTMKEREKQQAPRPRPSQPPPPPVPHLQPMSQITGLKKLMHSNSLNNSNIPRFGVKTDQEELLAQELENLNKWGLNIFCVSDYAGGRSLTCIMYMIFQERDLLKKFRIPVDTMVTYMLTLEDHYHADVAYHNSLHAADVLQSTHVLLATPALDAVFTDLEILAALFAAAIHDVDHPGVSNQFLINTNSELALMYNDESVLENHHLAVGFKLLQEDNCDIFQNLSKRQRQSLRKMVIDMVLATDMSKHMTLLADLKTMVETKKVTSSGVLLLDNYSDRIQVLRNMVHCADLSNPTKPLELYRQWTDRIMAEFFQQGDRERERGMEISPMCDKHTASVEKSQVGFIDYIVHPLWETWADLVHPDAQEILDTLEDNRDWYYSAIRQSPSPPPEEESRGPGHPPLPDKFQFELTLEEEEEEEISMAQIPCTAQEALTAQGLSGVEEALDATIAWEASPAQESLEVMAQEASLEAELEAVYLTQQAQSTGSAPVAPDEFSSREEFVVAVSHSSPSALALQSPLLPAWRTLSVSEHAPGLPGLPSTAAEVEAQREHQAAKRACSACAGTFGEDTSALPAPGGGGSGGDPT
T3 sequence (P23975 whole entry): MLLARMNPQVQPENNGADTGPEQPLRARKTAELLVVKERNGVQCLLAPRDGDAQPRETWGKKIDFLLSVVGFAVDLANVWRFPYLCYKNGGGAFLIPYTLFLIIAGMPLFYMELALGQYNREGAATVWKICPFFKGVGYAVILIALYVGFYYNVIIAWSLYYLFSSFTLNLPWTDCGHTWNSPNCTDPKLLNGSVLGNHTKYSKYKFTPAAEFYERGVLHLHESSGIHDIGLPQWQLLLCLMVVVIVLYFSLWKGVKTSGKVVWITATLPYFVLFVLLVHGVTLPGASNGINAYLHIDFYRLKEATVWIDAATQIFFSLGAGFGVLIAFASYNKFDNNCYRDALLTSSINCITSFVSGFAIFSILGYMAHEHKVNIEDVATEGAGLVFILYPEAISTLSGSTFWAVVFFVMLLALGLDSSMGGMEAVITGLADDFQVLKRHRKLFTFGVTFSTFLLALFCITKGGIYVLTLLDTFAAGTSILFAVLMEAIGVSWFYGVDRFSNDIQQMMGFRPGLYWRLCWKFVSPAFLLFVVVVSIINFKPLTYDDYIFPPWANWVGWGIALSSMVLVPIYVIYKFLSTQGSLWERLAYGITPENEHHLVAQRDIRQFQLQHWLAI

Regarding `COc1ccc(F)cc1CCC1CCC(CCN)O1` (configuration not stated), the result in data set [1] and in [2] was inactive.

The term Ki denotes the dissociation constant of the complex between target and ligand, obtained from inhibition or displacement. Broadly, the IC50 is the concentration at which inhibition is half-maximal. For the compound `COc1ccc(C2=NN(CCCCCBr)C(=O)[C@@H]3CC=CC[C@H]23)cc1OC` (racemic), the inhibitory constant (Ki) in data set [3] and in [4] was more than 100 µM each time. For the same compound, the half-inhibitory concentration (IC50) in data set [5] and in [6] was more than 100 µM throughout.

Turning to `CNCCC(Oc1ccc(C(F)(F)F)cc1)c1ccccc1` (configuration not stated), the outcome in data set [7] and in data set [8] was inactive. For the same compound, the outcome in data set [9] and in [10] was Active.

In the case of `COc1ccc(C2=NNC(=O)C3CC=CCC23)cc1OC` (configuration not stated), the figures for the Ki in [11] and in data set [14] were 0.25 µM and more than 1 µM, respectively. For the same compound, the Stability result in data set [12] is given as “Stable”. Moreover, the outcome in [13], in [15], in [16], in data set [17], in data set [19] and in data set [2] was Active. In data set [18], the t1/2 worked out at 3.522 h.

Take `COc1ccc(C2CNC(=O)C2)cc1OC1CCCC1` (configuration not stated): the result in [20] was Active. For the same compound, the outcome in data set [21] was inactive.

Regarding `COc1ccc(F)cc1CCC1CCC(CCNCCCCCN2N=C(c3ccc(OC)c(OC)c3)[C@H]3CC=CC[C@H]3C2=O)O1` (mixture of isomers), the Ki in data set [22] is 0.002 µM; in data set [11], 0.199 µM; in data set [3], 2.48 µM; in data set [4] it was 0.156 µM; in data set [14], more than 1 µM. Moreover, in [12], the Stability result is “Stable”. The outcome in data set [13] was inactive. For the same compound, the outcome in data set [15], in data set [16], in [17] and in data set [19] was Active. The half-maximal inhibitory concentration (IC50) in data set [5] worked out at 3.56 µM; in data set [6] it was 0.127 µM. Besides, in data set [18], the t1/2 came to 2.565 h.

Turning to `COc1ccc(F)cc1CCCC1CCC(CCN)O1` (configuration not stated), the outcome in data set [23] was inactive.

For `COc1ccc(F)c(CCCC2CCC(CCNCCCCCN3N=C(c4ccc(OC)c(OC)c4)[C@H]4CC=CC[C@H]4C3=O)O2)c1` (mixture of isomers), the Ki is 0.0012 µM in data set [22]; 0.5 µM in [11]; 5.34 µM in [3]; more than 1 µM in [14]; 7.44 µM in [25]. The Stability entry in data set [12] and in data set [18] was “Stable” throughout. Besides, the half-maximal inhibitory concentration (IC50) in [5] amounted to 5.34 µM; in data set [24], 7.44 µM.

Turning to `CNCCC1CCC(CCc2cc(F)ccc2OC)O1` (configuration not stated), in data set [5], the half-maximal inhibitory concentration (IC50) was more than 100 µM.
